Reference: ChEMBL document CHEMBL3046492, “Synthesis, insecticidal, and acaricidal activities of novel 2-aryl-pyrrole derivatives containing ester groups” (2008)
In brackets after ≈: the same amount, converted by molar mass.

Tests used:
Type in all cases: functional
Culex pipiens pallens [1] = assay: Insecticidal activity against fourth-instar larval stage of Culex pipiens pallens (mosquito) assessed as mortality at 0.10 mg/kg at 25 +/-1 degC after 2 days; details: 48 h
In short: (§1)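 Test solutions were prepared by adding 1 mL of each concentrated dilution to 99 mL water. Bioassays were run at 25 ± 1 °C on laboratory-reared insects.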

Tetranychus cinnabarinus [2] = assay: Toxic ratio, ratio of Chlorfenapyr LC50 to compound LC50 for adult two spot Tetranychus cinnabarinus (carmine spider mite) measured after 24 hr by slide immersion method
Aphis fabae [3] = assay: Insecticidal activity against apterous adult stage of Aphis fabae (black bean aphids) in soybean tender shoots assessed as mortality treated for 5 secs measured after 48 hr
In short: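 This was a slightly modified FAO dip test. Soybean tender shoots carrying 40-60 healthy apterous adult aphids were dipped in diluted compound for 5 s. Excess fluid was removed, and shoots were kept in a conditioned room. Mortality was scored at 48 h, with testing at 25 ± 1 °C.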

Culex pipiens pallens [4] = assay: Insecticidal activity against fourth-instar larval stage of Culex pipiens pallens (mosquito) assessed as mortality at 0.25 mg/kg at 25 +/-1 degC after 2 days; details: 48 h; in short: as §1
Culex pipiens pallens [5] = assay: Insecticidal activity against fourth-instar larval stage of Culex pipiens pallens (mosquito) assessed as mortality at 0.50 mg/kg at 25 +/-1 degC after 2 days; details: 48 h; in short: as §1
Mythimna separata [6] = assay: Insecticidal activity against fourth-instar larval stage of Mythimna separata (Oriental armyworm) in compound pretreated corn leaves assessed as mortality at 20 mg/kg at 25 +/-1 degC measured after 2 days
Nephotettix cincticeps [7] = assay: Insecticidal activity against third instar larval stage of Nephotettix cincticeps (green rice leafhopper) in rice seedlings assessed as mortality treated for 15 secs before larval infestation measured after 48 hr by seedling-dipping method
Mythimna separata [8] = assay: Insecticidal activity against fourth-instar larval stage of Mythimna separata (Oriental armyworm) in compound pretreated corn leaves assessed as mortality at 5 mg/kg at 25 +/-1 degC measured after 2 days
Tetranychus cinnabarinus [9] = assay: Acaricidal activity against adult Tetranychus cinnabarinus (carmine spider mite) in sieva bean plants assessed as mortality at 200 mg/kg treated for 3 secs measured after 2 days; details: 48 h
Tetranychus cinnabarinus [10] = assay: Acaricidal activity against adult Tetranychus cinnabarinus (carmine spider mite) in sieva bean plants assessed as mortality at 100 mg/kg treated for 3 secs measured after 2 days; details: 48 h
Tetranychus cinnabarinus [11] = assay: Acaricidal activity against adult two spot Tetranychus cinnabarinus (carmine spider mite) assessed as mortality at 25 +/-2 degC treated for 10 secs measured after 24 hr by slide immersion method
In short: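 Thirty adult female mites were fixed dorsally on double-sided tape on a slide with a small brush. Slides were immersed and shaken for 10 s in diluted test solution, and excess liquid was removed. Slides were then held at 25 ± 2 °C in a Petri dish with moist filter paper. Dead mites were counted at 24 h. There were 3 replicates of 30 mites each, with chlorfenapyr as standard. LC50 was obtained by Finney probit analysis.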

Mythimna separata [12] = assay: Insecticidal activity against fourth-instar larval stage of Mythimna separata (Oriental armyworm) in compound pretreated corn leaves assessed as mortality at 10 mg/kg at 25 +/-1 degC measured after 2 days
Aphis fabae [13] = assay: Toxic ratio, ratio of Chlorfenapyr LC50 to compound LC50 for apterous adult stage of Aphis fabae (black bean aphids) measured after 48 hr
Plutella xylostella [14] = assay: Toxic ratio, ratio of Chlorfenapyr LC50 to compound LC50 for second-instar larval stage of Plutella xylostella (diamondback moth) by leaf disk assay
Tetranychus cinnabarinus [15] = assay: Acaricidal activity against adult Tetranychus cinnabarinus (carmine spider mite) in sieva bean plants assessed as mortality at 50 mg/kg treated for 3 secs measured after 2 days; details: 48 h
Nephotettix cincticeps [16] = assay: Toxic ratio, ratio of Chlorfenapyr LC50 to compound LC50 for third-instar larval stage of Nephotettix cincticeps (green rice leafhopper) measured after 48 hr by seedling-dipping method
Plutella xylostella [17] = assay: Insecticidal activity against second-instar larval stage of Plutella xylostella (diamondback moth) in fresh cabbage leaves assessed as mortality treated for 15 secs before larval infestation by leaf disk assay; details: foliar

| SMILES | mortality at 0.1 mg/kg (Culex pipiens pallens [1]) [%] | RatioLC50 (Tetranychus cinnabarinus [2]) | LC50 (Aphis fabae [3]) [µg/mL] | mortality at 0.25 mg/kg (Culex pipiens pallens [4]) [%] | mortality at 0.5 mg/kg (Culex pipiens pallens [5]) [%] | mortality at 20 mg/kg (Mythimna separata [6]) [%] | LC50 (Nephotettix cincticeps [7]) [µg/mL] | mortality at 5 mg/kg (Mythimna separata [8]) [%] | mortality at 200 mg/kg (Tetranychus cinnabarinus [9]) [%] | mortality at 100 mg/kg (Tetranychus cinnabarinus [10]) [%] | LC50 (Tetranychus cinnabarinus [11]) [µg/mL] | mortality at 10 mg/kg (Mythimna separata [12]) [%] | RatioLC50 (Aphis fabae [13]) | RatioLC50 (Plutella xylostella [14]) | mortality at 50 mg/kg (Tetranychus cinnabarinus [15]) [%] | RatioLC50 (Nephotettix cincticeps [16]) | LC50 (Plutella xylostella [17]) [µg/mL] |
| --- | --- | --- | --- | --- | --- | --- | --- | --- | --- | --- | --- | --- | --- | --- | --- | --- | --- |
| CCOCn1c(-c2ccc(Cl)cc2)c(C#N)c(Br)c1C(F)(F)F [CHLORFENAPYR] | 100 | 1 | 12.2 (≈ 30 µM) | 100 | 100 | 100 | 26.8 (≈ 65.8 µM) | 0 | 100 | 97 | 1.14 (≈ 2.8 µM) | 100 | 1 | 1 | 93 | 1 | 1.82 (≈ 4.46 µM) |
| CC(C)CC(=O)OCn1c(-c2ccc(Cl)cc2)c(C#N)c(Br)c1C(F)(F)F | 100 | 2.65 | 17.8 (≈ 38.5 µM) | 100 | 100 | 100 | 34.1 (≈ 73.6 µM) | 0 | 100 | 100 | 0.43 (≈ 0.927 µM) | 100 | 0.69 | 0.97 | 100 | 0.79 | 1.88 (≈ 4.05 µM) |
